Results as given in ChEMBL document CHEMBL1148734, “Structure-activity relationships of phenyl-furanyl-rhodanines as inhibitors of RNA polymerase with antibacterial activity on biofilms” (J Med Chem, 2007).
Converted amounts (≈) assume the structure as drawn. The source made the active and inactive calls. The calls are words filed in the database; no cut-off is given here.

Experiments:
Staphylococcus aureus [1] = test: Antibacterial activity against multidrug resistant Staphylococcus aureus 49589; assay type: functional
Procedure, shortened: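 Broth microdilution MIC following CLSI. Compounds were predissolved in DMSO and tested as serial 2-fold dilutions at final 100 to 0.4 µg/mL. Inoculum was 5 × 10⁵ CFU/mL, and plates were read after 18 h at 37 °C.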

[2] = tested on: Staphylococcus epidermidis; test: Antibacterial activity against Staphylococcus epidermidis CIP 105777; assay type: functional
Escherichia coli [3] = test: Antibacterial activity against Escherichia coli tolC CGSC 5633; assay type: functional
Staphylococcus aureus [4] = test: Antibacterial activity against Staphylococcus aureus CIP 76.25; assay type: functional
Escherichia coli [5] = test: Inhibition of RNA polymerase sigma-70 transcription in Escherichia coli at 10 uM; assay type: functional
CHO = test: Cytotoxicity against CHO cells; assay type: cell-based, Cricetulus griseus; settings: chinese hamster
Procedure, shortened: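 CHO cells grown in RPMI with 5% fetal calf serum, then exposed to compounds 24 h at 37 °C without serum. MTT added at 300 µg/mL final, 3 h at 37 °C dark; acidified isopropanol added, 1 h at room temperature; OD at 595 nm.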

[6] = tested on: Staphylococcus epidermidis; test: Antibacterial activity against Staphylococcus epidermidis RP62A; assay type: functional
Streptococcus pneumoniae = test: Antibacterial activity against Streptococcus pneumoniae CIP 103566; assay type: functional
Clostridioides difficile = test: Antibacterial activity against Clostridium difficile DSM 1296; assay type: functional
Bacillus anthracis = test: Antibacterial activity against Bacillus anthracis 9131; assay type: functional

Row | Molecule | Activity (Staphylococcus aureus [1]) | MIC [2] | MIC (Escherichia coli [3]) | inhibition at 10 µM (Escherichia coli [5]) | Activity (CHO) | also measured
1 | CC1(C)S[C@@H]2[C@H](NC(=O)Cc3ccccc3)C(=O)N2[C@H]1C(=O)O | inactive | – | – | – | – | –
2 | CCn1cc(C(=O)O)c(=O)c2cc(F)c(N3CCNCC3)cc21 | inactive | – | – | – | – | –
3 | C=CCN1C(=O)/C(=C/c2ccc(-c3ccc(C(N)=O)cc3)o2)SC1=S | – | ≥ 100 µg/mL | 1.56 µg/mL (≈ 4.21 µM) | 102% | >= 100 ug ml-1 | MIC (Staphylococcus aureus [4]): ≥ 100 µg/mL; MIC (Staphylococcus aureus [1]): ≥ 100 µg/mL; MIC [6]: ≥ 100 µg/mL; MIC (Streptococcus pneumoniae): ≥ 100 µg/mL; MIC (Clostridioides difficile): ≥ 100 µg/mL; MIC (Bacillus anthracis): 12.5 µg/mL (≈ 33.7 µM)
4 | C#CCN1C(=O)S/C(=C\c2ccc(-c3ccc(C(=O)O)cc3)o2)C1=O | – | > 100 µg/mL | > 100 µg/mL | 100% | >= 100 ug ml-1 | –
5 | C=CCN1C(=O)/C(=C/c2ccc(-c3ccc(OP(=O)(O)O)cc3)o2)SC1=S | – | ≥ 100 µg/mL | ≥ 100 µg/mL | – | 50 µg/mL | –
6 | O=C(O)c1cccc(-c2ccc(C=C3C(=O)c4ccccc4C3=O)o2)c1 | – | 50 µg/mL (≈ 145 µM) | 50 µg/mL (≈ 145 µM) | 72% | 50 µg/mL | –
7 | O=C1NC(=S)S/C1=C\c1ccc(-c2ccc(C(=O)O)cc2)o1 | – | ≥ 100 µg/mL | ≥ 100 µg/mL | 82% | >= 100 ug ml-1 | –
8 | CC(=O)O[C@H]1C[C@@]2(C)[C@@H](C[C@@H](O)[C@H]3[C@@]4(C)CC[C@@H](O)[C@@H](C)[C@@H]4CC[C@@]32C)/C1=C(\CCC=C(C)C)C(=O)O | Active | – | – | – | – | –
9 | CCC[C@@H]1C[C@@H](C(=O)N[C@@H]([C@H]2O[C@H](SC)[C@H](O)[C@@H](O)[C@H]2O)[C@H](C)Cl)N(C)C1 | inactive | – | – | – | – | –
10 | NCC[C@H](O)C(=O)N[C@@H]1C[C@H](N)[C@@H](O[C@H]2O[C@H](CN)[C@@H](O)[C@H](O)[C@H]2O)[C@H](O)[C@H]1O[C@H]1O[C@H](CO)[C@@H](O)[C@H](N)[C@H]1O | inactive | – | – | – | – | –
11 | C=CCN1C(=O)/C(=C/c2ccc(-c3ccc([N+](=O)[O-])cc3)o2)SC1=S | – | ≥ 100 µg/mL | ≥ 100 µg/mL | 3% | >= 100 ug ml-1 | –
12 | CC1COc2c(N3CCN(C)CC3)c(F)cc3c(=O)c(C(=O)O)cn1c23 (centres undefined) | inactive | – | – | – | – | –
13 | C=CCN1C(=O)/C(=C/c2ccc(Cc3ccc(C(=O)O)cc3)o2)SC1=S | – | ≥ 100 µg/mL | ≥ 100 µg/mL | 63% | >= 100 ug ml-1 | –
14 | CN(C)[C@@H]1C(O)=C(C(N)=O)C(=O)[C@@]2(O)C(O)=C3C(=O)c4c(O)cccc4[C@@](C)(O)[C@H]3C[C@@H]12 | inactive | – | – | – | – | –
15 | NC[C@H]1O[C@H](O[C@H]2[C@H](O)[C@@H](O[C@H]3O[C@H](CO)[C@@H](O)[C@H](N)[C@H]3O)[C@H](N)C[C@@H]2N)[C@H](N)C[C@@H]1O | inactive | – | – | – | – | –
16 | C=CCN1C(=O)/C(=C/c2ccc(-c3cc(N)cc(C(=O)O)c3)o2)SC1=S | – | ≥ 100 µg/mL | ≥ 100 µg/mL | 71% | >= 100 ug ml-1 | –
17 | CC[C@H]1OC(=O)[C@H](C)[C@@H](O[C@H]2C[C@@](C)(OC)[C@@H](O)[C@H](C)O2)[C@H](C)[C@@H](O[C@@H]2O[C@H](C)C[C@H](N(C)C)[C@H]2O)[C@](C)(O)C[C@@H](C)C(=O)[C@H](C)[C@@H](O)[C@]1(C)O | inactive | – | – | – | – | –
18 | C=CCN1C(=O)/C(=C/c2ccc(-c3ccccc3C(=O)O)o2)SC1=S | – | ≥ 100 µg/mL | ≥ 100 µg/mL | 72% | >= 100 ug ml-1 | –
19 | C=CCN1C(=O)/C(=C/c2ccc(-c3cccc(N)c3)o2)SC1=S | – | ≥ 100 µg/mL | ≥ 100 µg/mL | 11% | >= 100 ug ml-1 | –
20 | GENTAMICIN | inactive | – | – | – | – | –
21 | O=C1NC(=O)/C(=C/c2ccc(-c3ccc(C(=O)O)cc3)o2)N1 | – | ≥ 100 µg/mL | ≥ 100 µg/mL | 55% | >= 100 ug ml-1 | –

Row | Molecule | Activity (Staphylococcus aureus [1]) | MIC [2] | MIC (Escherichia coli [3]) | inhibition at 10 µM (Escherichia coli [5]) | Activity (CHO) | also measured
22 | C[C@@H]1O[C@@H]1P(=O)(O)O | Active | – | – | – | – | –
23 | Cc1nnc(SCC2=C(C(=O)O)N3C(=O)[C@@H](NC(=O)Cn4cnnn4)[C@H]3SC2)s1 | inactive | – | – | – | – | –
24 | C=CCN1C(=O)/C(=C/c2ccc(-c3ccc4c(c3)C(=O)OC4)o2)SC1=S | – | ≥ 100 µg/mL | ≥ 100 µg/mL | 5% | 50 µg/mL | –
25 | C=CCN1C(=O)/C(=C/c2ccc(-c3ccc(S(=O)(=O)O)cc3)o2)SC1=S | – | ≥ 100 µg/mL | ≥ 100 µg/mL | 9% | >= 100 ug ml-1 | –
26 | C=CCN1C(=O)/C(=C/c2ccc(-c3ccc(C(=O)OC)cc3)o2)SC1=S | – | ≥ 100 µg/mL | ≥ 100 µg/mL | 10% | >= 100 ug ml-1 | –
27 | CN1C(=O)/C(=C/c2ccc(-c3cccc(C(=O)O)c3)o2)SC1=S | – | > 100 µg/mL | > 100 µg/mL | 89% | >= 100 ug ml-1 | –
28 | CC1(C)S[C@@H]2[C@H](NC(=O)[C@H](N)c3ccc(O)cc3)C(=O)N2[C@H]1C(=O)O | inactive | – | – | – | – | –
29 | CC(=O)/N=C1\NC(=O)/C(=C/c2ccc(-c3ccc(C(=O)O)cc3)o2)S1 | – | ≥ 100 µg/mL | ≥ 100 µg/mL | 98% | >= 100 ug ml-1 | –
30 | C=CCN1C(=O)S/C(=C\c2ccc(-c3ccc(C(=O)O)cc3)o2)C1=O | – | ≥ 100 µg/mL | ≥ 100 µg/mL | 75% | >= 100 ug ml-1 | –
31 | C=CCN1C(=O)/C(=C/c2ccc(-c3cccc(Cl)c3)o2)SC1=S | – | ≥ 100 µg/mL | 12.5 µg/mL (≈ 34.5 µM) | 76% | >= 100 ug ml-1 | –
32 | CCN1CCN(C(=O)N[C@@H](C(=O)N[C@@H]2C(=O)N3[C@@H]2SC(C)(C)[C@@H]3C(=O)O)c2ccccc2)C(=O)C1=O | inactive | – | – | – | – | –
33 | C=CCN1C(=O)/C(=C/c2ccc(-c3ccc(C(=O)NO)cc3)o2)SC1=S | – | ≥ 100 µg/mL | 25 µg/mL (≈ 64.7 µM) | 100% | >= 100 ug ml-1 | MIC (Staphylococcus aureus [4]): ≥ 100 µg/mL; MIC (Staphylococcus aureus [1]): ≥ 100 µg/mL; MIC [6]: ≥ 100 µg/mL; MIC (Streptococcus pneumoniae): 25 µg/mL (≈ 64.7 µM); MIC (Clostridioides difficile): ≥ 100 µg/mL; MIC (Bacillus anthracis): 50 µg/mL (≈ 129 µM)
34 | C=CCN1C(=O)/C(=C/c2ccc(-c3cccc(C(F)(F)F)c3)o2)SC1=S | – | ≥ 100 µg/mL | ≥ 100 µg/mL | – | >= 100 ug ml-1 | –
35 | CN[C@H](CC(C)C)C(=O)N[C@H]1C(=O)N[C@@H](CC(N)=O)C(=O)N[C@H]2C(=O)N[C@H]3C(=O)N[C@H](C(=O)N[C@H](C(=O)O)c4cc(O)cc(O)c4-c4cc3ccc4O)[C@H](O)c3ccc(c(Cl)c3)Oc3cc2cc(c3O[C@@H]2O[C@H](CO)[C@@H](O)[C@H](O)[C@H]2O[C@H]2C[C@](C)(N)[C@H](O)[C@H](C)O2)Oc2ccc(cc2Cl)[C@H]1O | Active | – | – | – | – | –
36 | Cc1onc(-c2ccccc2)c1C(=O)N[C@@H]1C(=O)N2[C@@H]1SC(C)(C)[C@@H]2C(=O)O | inactive | – | – | – | – | –
37 | C=CCN1C(=O)/C(=C/c2ccc(-c3ccccc3)o2)SC1=S | – | ≥ 100 µg/mL | 3.13 µg/mL (≈ 9.56 µM) | 46% | >= 100 ug ml-1 | MIC (Staphylococcus aureus [4]): ≥ 100 µg/mL; MIC (Staphylococcus aureus [1]): ≥ 100 µg/mL; MIC [6]: ≥ 100 µg/mL; MIC (Streptococcus pneumoniae): ≥ 100 µg/mL; MIC (Clostridioides difficile): ≥ 100 µg/mL; MIC (Bacillus anthracis): 0.78 µg/mL (≈ 2.38 µM)
38 | O=C(O)CN1C(=O)/C(=C/c2ccc(-c3cccc(C(=O)O)c3)o2)SC1=S | – | ≥ 100 µg/mL | ≥ 100 µg/mL | 17% | >= 100 ug ml-1 | –
39 | O=C(O)c1ccc(-c2ccc(/C=C3\Sc4ccccc4C3=O)o2)cc1 | – | > 100 µg/mL | > 100 µg/mL | 30% | >= 100 ug ml-1 | –
40 | CO[C@H]1/C=C/O[C@@]2(C)Oc3c(C)c(O)c4c(O)c(c(/C=N/N5CCN(C)CC5)c(O)c4c3C2=O)NC(=O)/C(C)=C\C=C\[C@H](C)[C@H](O)[C@@H](C)[C@@H](O)[C@@H](C)[C@H](OC(C)=O)[C@@H]1C | inactive | – | – | – | – | –
41 | COCCN1C(=O)N/C(=C\c2ccc(-c3cccc(C(=O)O)c3)o2)C1=O | – | ≥ 100 µg/mL | ≥ 100 µg/mL | 85% | >= 100 ug ml-1 | –
